This is a sample that favours compounds with a hit; in the whole collection about 10% have one here.
PMI activator – activators of human PMI, primary screen, biochemical, fluorescence intensity, near-Km mannose 6-phosphate; activation factor at 20 µM; purified human PMI, coupled resazurin fluorescence, 20 min; stronger effect = higher value; 1 = vehicle control, 0 substrate-free wells; Mannose-6-phosphate isomerase (Homo sapiens), P34949; AID 1214, 2008; actives 0.005% (n = 190,000);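 active = activation factor of 2 or more at 20 µM, relative to plate controls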
Target sequence (P34949 whole entry, looked up): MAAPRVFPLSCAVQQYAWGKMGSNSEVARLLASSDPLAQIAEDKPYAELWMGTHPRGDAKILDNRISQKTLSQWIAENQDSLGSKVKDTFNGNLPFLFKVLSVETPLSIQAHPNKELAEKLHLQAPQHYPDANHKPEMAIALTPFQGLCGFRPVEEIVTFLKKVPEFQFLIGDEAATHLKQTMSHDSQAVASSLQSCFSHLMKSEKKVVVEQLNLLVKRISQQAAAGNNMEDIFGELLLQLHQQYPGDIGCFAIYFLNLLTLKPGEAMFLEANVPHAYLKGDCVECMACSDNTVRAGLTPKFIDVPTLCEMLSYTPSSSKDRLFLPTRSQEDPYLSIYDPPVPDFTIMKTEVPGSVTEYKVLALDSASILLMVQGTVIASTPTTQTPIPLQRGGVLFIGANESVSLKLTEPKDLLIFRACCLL
PMI act hi M6P – human PMI activators, high substrate, primary screen, biochemical, fluorescence intensity, near-saturating mannose 6-phosphate | coupled PMI enzyme assay, resazurin fluorescence, 20 min; stronger effect = higher value; 1 = untreated enzyme, 0 = substrate-free blank | activation factor at 20 µM | actives 0.34% (n = 190,000) | AID 1216, 2008;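 active = activation factor of 2 or more at 20 µM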
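Test system: human phosphomannose isomerase with PGI, G6PDH, diaphorase coupling enzymes / Doses: 20 µM compound, 1% DMSO / Times: enzyme reaction with compound 20 min at room temperature / Measured by: Diaphorase-driven resazurin-to-resorufin fluorescence, excitation 544, emission 590 nm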
Lmaj promast – Leishmania major promastigote growth inhibition, primary screen; inhibition, % at 10 µM; Leishmania major promastigotes, resazurin fluorescence viability; AID 1063, 2008; actives 9% (n = 200,000); in the data active = inhibition above about 50%;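 also: promastigotes grown with compound for 44 hours at 28 °C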
Diaph act CS – compounds boosting diaphorase resazurin reduction – biochemical, uHTS, resorufin fluorescence, counter-screen for diaphorase-coupled primary assays, primary screen | Diaphorase/resazurin coupled assay, 16 min; stronger effect = higher value; 1 = vehicle wells, 0 = NADH-free wells | activation factor at 20 µM | actives 0.005% (n = 190,000);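 active = diaphorase activity raised at least twofold by the compound at 20 µM; inactive = activation factor below 2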
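Material: purified diaphorase enzyme from Clostridium kluyveri; Also added: 0.114 mM NADH and 0.1 mM resazurin, final amounts; Doses: single compound dose of 20 µM, 1% DMSO final; Times: 16 min enzyme reaction, ambient temperature; Detection: resorufin fluorescence, excitation 544 nm, emission 590 nm; Measure: increased resorufin signal from activators or reducing compounds.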
WT yeast gro inh – growth inhibition of WT strain, primary screen, mitochondrial fusion inhibitor project, WT and mutant strains, chemical genetic; mitochondrial fusion phenotypic screen; inhibition, % at 10 µM; actives 2.1% (n = 190,000); in the data active = inhibition above about 58%; tested in S. cerevisiae
* = called active by the depositor.

Results for COc1ccc(NC(=S)N2CCN(C/C=C/c3ccccc3)CC2)cc1OC ?
PMI activator: 1; PMI act hi M6P: 1; Lmaj promast: 74*; Diaph act CS: 0.9; WT yeast gro inh: 3

What do the screens show for `O=C(N/N=C/c1ccc([N+](=O)[O-])o1)c1cc(-c2ccc(-c3ccccc3)cc2)nc2ccccc12`?
PMI activator: 1.6; PMI act hi M6P: 1.6; Lmaj promast: 100*; Diaph act CS: 1.1; WT yeast gro inh: 41

Results for c1cncc(CNc2ccc3c(c2)OCO3)c1 ?
PMI activator: 0.8; PMI act hi M6P: 1; Lmaj promast: 52*; Diaph act CS: 0.8; WT yeast gro inh: -10

How did CC(=O)C1=NN(c2ccccc2)C2(S1)S/C(=C\c1ccccc1)C(=O)N2c1ccccc1 (centres undefined) do in these assays?
PMI activator: 0.8; PMI act hi M6P: 0.9; Lmaj promast: 46; Diaph act CS: 0.8; WT yeast gro inh: 20

What do the screens show for `O=S(=O)(Nc1ccc(-n2cccc2)cc1)c1ccc(Cl)cc1Cl`?
PMI activator: 0.8; PMI act hi M6P: 0.8; Lmaj promast: -6; Diaph act CS: 0.7; WT yeast gro inh: 88*

Results for CCOc1ccc(Oc2c(/C=N/NC(N)=O)c(C)nn2-c2ccccc2)cc1 ?
PMI activator: 0.8; PMI act hi M6P: 1; Lmaj promast: 98*; Diaph act CS: 0.9; WT yeast gro inh: 27

How did CCC(C)(C)c1ccc2c(c1)C(=O)c1ccccc1C2=O do in these assays?
PMI activator: 1; PMI act hi M6P: 1.1; Lmaj promast: 6; Diaph act CS: 0.8; WT yeast gro inh: 76*

How did O=C(Nc1nnc(C2=COCCO2)o1)c1ccc(Cc2ccccc2)cc1 do in these assays?
PMI activator: 1.1; PMI act hi M6P: 1.2; Lmaj promast: 7; Diaph act CS: 1; WT yeast gro inh: 68*

Results for CC1=C(C(=O)OCc2ccccc2)C(c2ccsc2)C(C#N)=C(N)O1 (centres undefined) ?
PMI activator: 0.8; PMI act hi M6P: 0.8; Lmaj promast: -2; Diaph act CS: 0.7; WT yeast gro inh: 7

What do the screens show for `Cc1cc(C)n(CCc2nc(-c3ccc(F)cc3)cs2)n1`?
PMI activator: 1; PMI act hi M6P: 0.9; Lmaj promast: -9; Diaph act CS: 0.9; WT yeast gro inh: 7

How did N=C1C(c2nc3ccccc3[nH]2)=C(O)CN1NC(=O)COc1cccc(F)c1 do in these assays?
PMI activator: 1.1; PMI act hi M6P: 1; Lmaj promast: -5; Diaph act CS: 0.8; WT yeast gro inh: 1

Results for NN1C(=O)NC(c2ccccc2)(c2ccccc2)C1=O ?
PMI activator: 1; PMI act hi M6P: 1; Lmaj promast: -3; Diaph act CS: 1; WT yeast gro inh: 5

Results for CN(C)c1ccc(NC(=O)c2ccc(Cn3cc([N+](=O)[O-])cn3)cc2)cc1 ?
PMI activator: 0.9; PMI act hi M6P: 0.6; Lmaj promast: 41; Diaph act CS: 0.9; WT yeast gro inh: -3

How did CCOC(=O)Cn1cc(/C=C/[N+](=O)[O-])c2ccccc21 do in these assays?
PMI activator: 1; PMI act hi M6P: 0.9; Lmaj promast: 36; Diaph act CS: 1; WT yeast gro inh: 44

Results for O=C(COC(=O)c1ccccc1Nc1ccc(SC(F)F)cc1)NC1CC1 ?
PMI activator: 1; PMI act hi M6P: 0.9; Lmaj promast: 61*; Diaph act CS: 0.8; WT yeast gro inh: 48

Results for O=C(CSc1n[nH]c(=O)[nH]c1=O)N/N=C/c1ccccc1 ?
PMI activator: 1.1; PMI act hi M6P: 1.1; Lmaj promast: 56*; Diaph act CS: 0.9; WT yeast gro inh: 12

What do the screens show for `Cc1ccn2cc(-c3ccc(NC(=O)c4ccco4)cc3)nc2c1`?
PMI activator: 1; PMI act hi M6P: 1; Lmaj promast: 68*; Diaph act CS: 1; WT yeast gro inh: 19

How did COc1ccccc1NC(=O)/C(C#N)=C/c1c(C)nn(-c2ccc(F)cc2)c1Cl do in these assays?
PMI activator: 1; PMI act hi M6P: 1; Lmaj promast: 1; Diaph act CS: 0.9; WT yeast gro inh: -1
